Values after ≈ are worked out from the molar mass of the structure shown. Active and inactive are the calls of the source. The calls are words filed in the database; no cut-off is given here.
Tests used:
[1] = tested on: Cryptococcus neoformans; experiment: Antifungal activity against Cryptococcus neoformans H99 measured after 24 to 72 hrs; type: functional; conditions: var grubii H99
Outline: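 Modified CLSI broth microdilution with inoculum per M27A3. Compounds were serially diluted 32 to 0.03 μg/mL. Media: C. neoformans in HEPES-buffered YNB without amino acids (pH 7.0, 2% glucose); Candida strains in YNB without ammonium sulfate or amino acids plus 1% asparagine (pH 7.0, 2% glucose); A. fumigatus in RPMI (pH 7.0, 2% glucose).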

[2] = tested on: Cryptococcus neoformans; experiment: Fungicidal activity against Cryptococcus neoformans H99 measured after 72 hrs by time-kill assay; type: functional, var grubii H99
Outline: (§1)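 Overnight C. neoformans washed in PBS and resuspended in HEPES-buffered YNB, pH 7.4. 2 × 10⁴ cells exposed to a range of drug concentrations in 10 mL with 0.5% DMSO final, at 37°C, 5% CO₂, shaking at 200 rpm. Aliquots sampled over 96 h, diluted and plated on YPD; CFU counted after 48 h at 30°C.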

[3] = tested on: A549; experiment: Cytotoxicity against human A549 cells after 24 to 48 hrs by MTT assay; type: functional; conditions: read-out: LD50 (the source's name)
Outline: (§2)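 A549 and HepG2 kept in DMEM with 10% FBS and 1% pen-strep. At passage 7, seeded at 10⁵ cells/well and allowed to adhere 14 h. Compound added at 0.03–128 μg/mL, untreated wells as controls. Incubation 37°C, 5% CO₂ for 24 or 48 h. MTT (5 mg/mL in PBS) added for 4 h, formazan dissolved in DMSO, OD570.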

[4] = tested on: HepG2; experiment: Cytotoxicity against human HepG2 cells after 24 to 48 hrs by MTT assay; type: functional; conditions: read-out: LD50 (the source's name); outline: as §2
[5] = Selectivity index, ratio of LD50 for human A549 cells to MIC80 for Cryptococcus neoformans H99; type: toxicity; conditions: read-out: Selectivity Index
Outline: (§3)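 SI = LD₅₀/MIC₈₀. Cytotoxicity: A549 or HepG2 cells (DMEM, 10% FBS, passage 7, 10⁵ cells/well) adhered 14 h, then exposed to 0.03–128 μg/mL for 24 or 48 h at 37°C, 5% CO₂; MTT 4 h, formazan dissolved in DMSO, read at 570 nm. MIC₈₀ against C. neoformans from broth microdilution in HEPES-buffered YNB, pH 7.0.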

[6] = Selectivity index, ratio of LD50 for human HepG2 cells to MIC80 for Cryptococcus neoformans H99; type: toxicity; conditions: read-out: Selectivity Index; outline: as §3
[7] = tested on: Cryptococcus neoformans; experiment: Fungicidal activity against Cryptococcus neoformans H99 measured after 12 hrs by time-kill assay; type: functional, var grubii H99; outline: as §1
[8] = tested on: Cryptococcus neoformans; experiment: Fungistatic activity against Cryptococcus neoformans H99 by time-kill assay; type: functional, organism-based; conditions: var grubii H99; outline: as §1

SMILES	MIC80 [1] [µg/mL]	MFC100 [2] [µg/mL]	CC50 [3] [µg/mL]	CC50 [4] [µg/mL]	selectivity ratio [5]	selectivity ratio [6]	MFC100 [7] [µg/mL]	Activity [8]
O=C(N/N=C/c1cc(Br)ccc1O)c1ccc(OC(F)(F)F)cc1F	0.5 (≈ 1.19 µM)	0.5 (≈ 1.19 µM)	64 (≈ 152 µM)	8 (≈ 19 µM)	128	16		
Cc1ccc(O)c(/C=N/NC(=O)c2ccc(Br)c(Br)c2)c1	0.12 (≈ 0.291 µM)	0.5 (≈ 1.21 µM)	16 (≈ 38.8 µM)	16 (≈ 38.8 µM)	133	133		
N#Cc1ccc(C(=O)N/N=C/c2cc(Br)cc(Br)c2O)cc1	0.06 (≈ 0.142 µM)	1 (≈ 2.36 µM)	64 (≈ 151 µM)	16 (≈ 37.8 µM)	1070	267		
O=C(N/N=C/c1cc(Br)ccc1O)c1ccc(OC(F)F)cc1	0.25 (≈ 0.649 µM)	2 (≈ 5.19 µM)	32 (≈ 83.1 µM)	16 (≈ 41.5 µM)	128	64		
O=C(N/N=C/c1cc(Br)cc(Br)c1O)c1ccc(C(F)(F)F)cc1	0.12 (≈ 0.257 µM)		4 (≈ 8.58 µM)	8 (≈ 17.2 µM)	33.3		1 (≈ 2.15 µM)	
O=C(N/N=C/c1cc(Br)ccc1O)c1ccc(OC(F)(F)F)cc1	0.06 (≈ 0.149 µM)		4 (≈ 9.92 µM)	16 (≈ 39.7 µM)	66.6	267	1 (≈ 2.48 µM)	
CN(C)c1ccc(C(=O)N/N=C/c2ccc(Br)cc2O)cc1	0.25 (≈ 0.69 µM)		16 (≈ 44.2 µM)	16 (≈ 44.2 µM)	64	64		Active
O=C(N/N=C/c1cc(C(F)(F)F)ccc1O)c1cccc(Br)c1	0.5 (≈ 1.29 µM)		16 (≈ 41.3 µM)	16 (≈ 41.3 µM)	32	32		Active
O=C(N/N=C/c1cc(Br)ccc1O)c1ccc(Br)c(Br)c1	0.25 (≈ 0.524 µM)	1 (≈ 2.1 µM)	8 (≈ 16.8 µM)	8 (≈ 16.8 µM)	32	32		
O=C(N/N=C/c1cc(OC(F)(F)F)ccc1O)c1ccc(Br)cc1	0.25 (≈ 0.62 µM)	1 (≈ 2.48 µM)	16 (≈ 39.7 µM)	64 (≈ 159 µM)	64	256		
O=C(N/N=C/c1cccc(Br)c1O)c1cccc(F)c1	1 (≈ 2.97 µM)		16 (≈ 47.5 µM)	16 (≈ 47.5 µM)	16	16	2 (≈ 5.93 µM)	
O=C(N/N=C/c1cc(Br)ccc1O)c1cc(Br)cc(Br)c1	0.06 (≈ 0.126 µM)		16 (≈ 33.5 µM)	16 (≈ 33.5 µM)	267	267		Active
CN(C)c1ccc(C(=O)N/N=C/c2cc(Br)cc(Br)c2O)cc1	0.5 (≈ 1.13 µM)		16 (≈ 36.3 µM)	16 (≈ 36.3 µM)	32	32		Active
O=C(N/N=C/c1c(O)ccc2ccccc12)c1ccc(Br)c(Br)c1	0.12 (≈ 0.268 µM)		4 (≈ 8.93 µM)	16 (≈ 35.7 µM)	33.3	133		Active
O=C(N/N=C/c1cc(Br)ccc1O)c1ccccc1C(F)(F)F	1 (≈ 2.58 µM)	1 (≈ 2.58 µM)	16 (≈ 41.3 µM)	16 (≈ 41.3 µM)	16	16		
O=C(N/N=C/c1cc(Br)cc(Br)c1O)c1cnc2ccccc2c1	0.25 (≈ 0.557 µM)		32 (≈ 71.3 µM)	32 (≈ 71.3 µM)	128	128		Active
O=C(N/N=C/c1cc(Br)cc(Br)c1O)c1ccc(OC(F)(F)F)cc1	0.5 (≈ 1.04 µM)	4 (≈ 8.3 µM)	64 (≈ 133 µM)	16 (≈ 33.2 µM)	128	32		
O=C(N/N=C/c1ccc(Br)cc1O)c1ccc(Br)c(Br)c1	0.12 (≈ 0.252 µM)	0.5 (≈ 1.05 µM)	4 (≈ 8.39 µM)	8 (≈ 16.8 µM)	33.3	66.6		

Reference: ChEMBL document CHEMBL4334465, “SAR Studies on Aromatic Acylhydrazone-Based Inhibitors of Fungal Sphingolipid Synthesis as Next-Generation Antifungal Agents” (J Med Chem, 2019)
